Measurements published in ChEMBL document CHEMBL1681680, “Synthesis of chroman aldehydes that inhibit HIV” (Bioorg Med Chem Lett, 2011).

Legend:
[1] = test system: Human immunodeficiency virus 1; assay: Antiviral activity against HIV1 NL4-3 infected in human HeLa37 cells assessed as inhibition of viral infectivity after 40 hrs by single round infectivity assay; assay type: functional, organism-based; details: Human immunodeficiency virus 1, NL4-3, HeLa37, 40 h
How it was run: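 HIV-1 NL4-3 and compound mixed, then added to HeLa37 cells (5×10^4 cells/well) at MOI ~0.005. Infection maintained 40 h. Cells fixed in 75% acetone/25% water and immunostained with human anti-HIV antisera. HIV antigen-positive cells counted and normalized to controls at the same DMSO level (DMSO ≤0.5%). IC50 and IC90 taken from dose-response curves. Triplicates, three independent experiments.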

[2] = Cytotoxicity against human HeLa37 cells assessed as cell viability by ATPLite assay; assay type: functional; details: for CC50: Homo sapiens, HeLa37, read-out: LC50 (the source's name)
How it was run: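 HeLa37 cells plated and dosed as in the infectivity assay, compounds up to 100 μg/mL, DMSO ≤0.5%. A separate DMSO dose-response (0.05–0.5%) was run, and its effect on viability was subtracted. LC50 and LC90 taken from dose-response. Triplicates, three independent experiments.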

Row | SMILES | IC50 [1] [µM] | IC90 [1] [µM] | LC90 [2] [µM] | CC50 [2] [µM]
1 | CC(=O)c1c(O)c(C=O)c2c(c1O)CCC(C)(C)O2 | 30.2 | 85 | 258 | 145
2 | CC(=O)c1c(O)c2c(c(C(C)=O)c1O)OC(C)(C)CC2 | > 100 | > 100 |  | > 100
3 | CC(=O)c1c(O)c(C=O)c(O)c2c1OC(C)(C)CC2 | 39.8 | 85.6 |  | > 100
4 | CC1(C)CCc2c(O)c(C=O)c(O)c(C=O)c2O1 | 77.3 | > 100 |  | > 100
5 | COc1c(C=O)c(OC)c(C(C)=O)c2c1CCC(C)(C)O2 | 55.3 | > 100 |  | > 100
6 | CC(=O)c1c(O)c(C=O)c2c(c1O)C=CC(C)(C)O2 | 34.6 | 98.2 |  | > 100
7 | CC1(C)CCc2c(O)c(C(=O)CC(=O)c3ccccc3)c(O)c(C=O)c2O1 | 40.7 | 86.6 |  | 84.2
